Screens: PubChem BioAssay, several laboratories
FAK blocker = blocks human focal adhesion kinase activity; Q05397; biochemical FAK kinase activity assay; inhibition, %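 (tested at 7 µM)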; 0.84% of 97,000 active; in the data active = inhibition above about 19%;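 also: 0% = DMSO and 100% = reference compound high control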
Measles CPE = protection of cells from measles virus | 1.5% of 140,000 active | Measles virus-infected cells, CPE protection, absorbance | AID 841 | protection (pct of control), % at 4 µM; in the data active = protection mostly above about 24%, no sharp cut-off; inactive = mostly below about 26%
HIV Rev-RRE inh = disrupts HIV-1 Rev binding to RRE RNA; 0.79% of 97,000 active; inhibition, % at 8 µM; P05866; Rev peptide-RRE RNA binding, FRET;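 active = inhibition above the screen-wide mean plus 3 SD, cut at about 35% in these data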;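 also: 0% = median DMSO wells and 100% = median Neomycin B control wells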
Target sequence (P05866 whole entry, looked up): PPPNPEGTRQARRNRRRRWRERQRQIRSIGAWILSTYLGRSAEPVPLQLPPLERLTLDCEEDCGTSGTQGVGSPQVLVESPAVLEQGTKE
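Test system – labelled RRE RNA duplex and labelled Rev peptide · Reagent – labelled Rev peptide · Doses – one concentration, 8 µM nominal · Incubation – 5 + 15 min at 25 °C · Signal – FRET fluorescence readout · Read-out basis – % inhibition of FRET ratio versus controls · Control set – DMSO wells as 0% and neomycin B wells as 100% inhibition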
HUVEC tox IL1B = toxic to HUVEC cells under IL-1B stimulation. cell count reduction, % at 2 µM. HUVEC cell count loss, Hoechst imaging, IL-1B stimulated. 0.41% of 94,000 active;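 active = cell count reduction more than 3 SD above the screen-wide mean, cut at about 70% in these data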;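 also: normalized per plate to untreated control cells as the no-loss baseline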
NFkB transloc pot = enhances IL-1B driven NFkB nuclear translocation; activation, % at 2 µM; 0.3% of 94,000 active; AID 819; HUVEC IL-1B NFkB p65 nuclear translocation imaging;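 active = activation above 40%, about the mean plus 3 SD, also judged a hit on visual image review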;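 also: percent activation is computed from the nuclear over cytoplasmic p65 intensity ratio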
NFkB transloc inh = blocks IL-1B driven NFkB nuclear translocation in HUVEC cells; HUVEC IL-1B NFkB p65 nuclear translocation imaging; inhibition, % at 2 µM; 0.43% of 94,000 active;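 active = inhibition above about 30% together with a positive call from visual inspection of the well image, limit read from the data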;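 also: nuclear over cytoplasmic p65 intensity ratio measured by imaging; 0% = IL-1B stimulated DMSO wells and 100% = unstimulated DMSO wells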
Active calls of the source: *; · = no result given; [ ] = dose if it differs, or a comment. Hits are enriched below; roughly 3.3% of the tested compounds scored in any of these assays.

SMILES	FAK blocker	Measles CPE	HIV Rev-RRE inh	HUVEC tox IL1B	NFkB transloc pot	NFkB transloc inh
Cc1cc(C(=O)N/N=C/C=C/c2ccc3c(c2)OCO3)n[nH]1	-1.4	24.7*	-0.3	-26.6	8.1	-8.1
CCC(=O)N(Cc1ccco1)C1CC(=O)N(c2ccccc2)C1=O (stereo not given)	·	12.5	·	·	·	·
CCOC(=O)c1c(-c2ccccc2)nc2ccc(Cl)cn12	-2.3	4.4	8.4	-14.7	11.5	-11.5
Cc1ccc(C(C)C)c(OCCNS(C)(=O)=O)c1	0.7	11.1	8.7	84.2*	-10.2	10.2
COc1ccccc1CNC(=O)CCC(=O)Nc1nnc(C)s1	-1.9	51.3*	3.3	-6.7	27.1	-27.1
CCOC(=O)c1sc2nc(N3CCOCC3)c3c(c2c1N)CCCC3	5.8	41.6	2.0	8.0	-9.8	9.8
Cc1nc(-c2cccnc2)sc1C(=O)Nc1ccc(Cl)cc1	4.8	33.0*	5.8	-11.0	18.6	-18.6
Cc1cccc(C)c1NC(=O)COc1ccc2c(C)c(Cc3ccccc3)c(=O)oc2c1	·	4.9	·	·	·	·
CCS(=O)(=O)c1nc(S(=O)(=O)c2ccc(Cl)cc2)c(N2CCc3ccccc3C2)s1	·	2.1	·	·	·	·
CN(c1ccccc1)S(=O)(=O)c1cccc(NC(=O)Nc2ccc(Cl)cc2C#N)c1	·	24.6*	·	·	·	·
CC(=O)Nc1ccc(S(=O)(=O)N(C)c2ccccc2)cc1	·	6.9	·	·	·	·
COc1ccc(OC)c(/C=N/NC(=O)CNC(=O)c2ccc(S(=O)(=O)N3CCOCC3)cc2)c1	·	2.8	·	·	·	·
Cc1noc(C)c1COc1ccc(C(=O)OCC(=O)Nc2ccc3ccccc3c2)cc1	-3.0	5.6	15.1	92.4*	4.0	-4.0
CCOc1cc(S(=O)(=O)N2CCCCCC2)ccc1F	1.1	2.1	12.3	16.0	1.3	-1.3
Cn1cc(Br)c(C(=O)Nc2sc3c(c2C(N)=O)CCC3)n1	2.0	9.0	11.3	8.0	19.2	-19.2
COc1ccc(-n2ncc3c(NCCCn4ccnc4)ncnc32)cc1	2.4	65.8*	2.3	-11.3	-2.8	2.8
COc1ccc(Cc2nc(C(=O)Nc3ccc(Cl)cc3)cs2)cc1	1.1	5.2	13.8	-20.7	4.1	-1.7
COc1ccc(C(C)=O)cc1CSc1nnc(Nc2ccccc2)s1	·	3.0	·	·	·	·
Cn1ncc(Br)c1C(=O)Nc1ccc(F)cc1F	0.1	17.6	4.6	87.8*	-98.1	98.1*
O=C(CCN1Cc2ccccc2C1)c1ccc2c(c1)OCCO2	-2.2	17.2	7.0	-50.8	4.9	-4.9
O=C(Nc1ccc2c(c1)OCO2)C1CC(c2ccc(Cl)cc2)=NO1 (stereo not given)	-4.2	39.8*	-1.5	-16.0	3.7	-3.7
CCN(CC)CC(C)CNC(=O)CN1C(=O)CSc2ccc(S(=O)(=O)N3CCOCC3)cc21 (stereo not given)	·	21.2	·	·	·	·
Cc1cc([N+](=O)[O-])ccc1N(C)C	·	15.3	·	·	·	·
Cc1ccc(NC(=O)ON=C2CCCC2)cc1	·	43.1*	·	·	·	·
COC(=O)c1ccc(-c2sc3nc(N4CCOCC4)c4c(c3c2N)CCCC4)o1	2.5	4.7	84.6*	4.2	-7.2	7.2
SMILES	FAK blocker	Measles CPE	HIV Rev-RRE inh	HUVEC tox IL1B	NFkB transloc pot	NFkB transloc inh
O=C(Oc1cccc(/C=N/Nc2nc(Nc3ccccc3)nc(N3CCOCC3)n2)c1)c1ccco1	·	19.0*	·	·	·	·
CC(=O)Nc1ccc(N=Nc2ccc(O)cc2)cc1	·	17.4	·	·	·	·
COc1ccc([N+](=O)[O-])cc1NC(=O)CSc1ccccc1	-2.5	66.2*	7.6	-7.5	-4.8	4.8
CCSc1nnc(CNC(=O)C23CC4CC(CC(C4)C2)C3)n1C1CCCCC1	·	6.5	·	·	·	·
CN1CC=C2C(C#N)=C(N)C(C#N)(C#N)C(c3ccsc3)C2C1 (stereo not given)	0.4	2.8	56.4*	1.8	9.7	-9.7
Fc1ccc(C2=Nn3c(nnc3-c3n[nH]c4c3CCC4)SC2)cc1	5.1	36.2*	5.7	-3.7	-14.7	14.7
Cc1ccc(-n2nnc3c(=O)n(Cc4cccc(C)c4)cnc32)cc1	1.2	7.1	5.8	-11.7	-9.2	9.2
CC1=Nc2ccccc2/C1=C\c1nc(-c2ccc(C(F)(F)F)cc2)oc1O	4.9	4.9	125.8*[fluorescence artefact?]	0.3	5.0	-5.0
CCOC(=O)/C(C#N)=C\C=C1C=CN(C)C=C1	1.5	5.5	130.5*[fluorescence artefact?]	2.7	8.2	-8.2
S=C(NCCc1ccccc1)Nc1ccc(Br)cc1	·	1.2	·	·	·	·
CCOC(=O)c1sc(N)c(C#N)c1COC(=O)CNC(=O)c1ccccc1	-2.0	6.2	50.7*	-34.3	11.3	-11.3
C=CCOC(=O)/C(=C\C=C\c1ccccc1)NC(=O)c1ccccc1	·	3.3	·	·	·	·
CC(C)NC(=S)N/N=C/c1cc(Br)ccc1O	·	18.6	·	·	·	·
CCCCNC(=O)c1ccc2c(c1)N(CC)C(=O)CS2	2.9	0.6	0.0	-7.7	24.8	-24.8
Cc1cccc(-c2nc(C#N)c(NC3CCCCC3)o2)c1	-1.9	43.1*	11.7	-31.7	6.6	-6.6
COc1cccc(/C=C/C(=O)c2c(O)cc(C)oc2=O)c1O	-0.8	17.3	10.5	-12.7	6.8	-6.8
O=C(Nc1nc(-c2ccccc2)cs1)c1cccs1	1.6	1.1	-2.9	0.7	9.7	-9.7
COc1cc(NC(=O)CSc2nnnn2-c2ccccc2)cc(OC)c1OC	1.8	104.2*	-0.1	-21.9	3.2	-3.2
CC(NC(=O)c1ccc([N+](=O)[O-])cc1[N+](=O)[O-])c1ccc(-c2ccccc2)cc1 (stereo not given)	·	40.0*	·	·	·	·
Cc1ccc(NC(=O)/C(C#N)=C/c2ccc(C)s2)c(C)c1	-1.1	14.1	36.7*	3.5	-15.0	15.0
Oc1oc(-c2ccccc2)nc1C=Nc1ccccc1	5.3	12.4	3.1	1.4	-0.1	0.1
COc1ccc(S(=O)(=O)N2CCCC(C(=O)NC3CCCCC3)C2)cc1 (stereo not given)	-1.6	5.6	3.5	2.5	1.6	-1.6
CC(=O)NC(Cc1ccccc1)c1ccc2c(c1)OCCCO2 (stereo not given)	·	2.4	·	·	·	·
O=C1C=C(NCc2ccco2)CC(c2ccc(Cl)cc2)C1 (stereo not given)	-5.3	9.3	-2.9	86.3*	-12.2	12.2
COc1ccc(Nc2cc(C)nc(N3CCOCC3)n2)cc1	8.4	3.0	-0.6	-18.1	106.0*	-106.0
SMILES	FAK blocker	Measles CPE	HIV Rev-RRE inh	HUVEC tox IL1B	NFkB transloc pot	NFkB transloc inh
O=C(Nc1nnc(COc2ccccc2)s1)c1ccco1	1.5	44.7*	6.5	3.8	5.8	-5.8
Cc1noc(C)c1COc1ccc(C(=O)OCC(=O)N2CC3(C)CC2CC(C)(C)C3)cc1 (stereo not given)	2.3	51.2*	1.0	35.1	-5.4	5.4
CC1=Nc2ccccc2/C1=C\c1nc(-c2ccccc2)oc1O	-0.4	5.6	54.1*	-4.7	0.4	-0.4
CNC(=O)CCCc1nc(-c2ccccc2Cl)no1	-0.2	9.5	0.2	4.4	65.2*	-65.2
O=C(O)CC(=O)Nc1cc(Cl)ccc1O	1.0	7.3	0.2	4.2	10.3	-10.3
Cc1ccccc1Nc1nnc(SCC(=O)NC2CCCc3ccccc32)s1 (stereo not given)	·	4.5	·	·	·	·
